Source: PubChem (several laboratories)
ROMK mod: modulators of human ROMK potassium channel. P48048. Tet-inducible ROMK, thallium flux fluorescence; actives lie on both sides. B-score at 10 µM. 130,000 compounds, 2% hits. AID 1918;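 active means signal ratio slope over the read window, or its plate-corrected B-score, at least 3 SD from the plate mean, either direction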;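 further: B-score of the F/F0 ratio slope over 7 to 12 s after thallium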
Target sequence (P48048 whole entry, looked up): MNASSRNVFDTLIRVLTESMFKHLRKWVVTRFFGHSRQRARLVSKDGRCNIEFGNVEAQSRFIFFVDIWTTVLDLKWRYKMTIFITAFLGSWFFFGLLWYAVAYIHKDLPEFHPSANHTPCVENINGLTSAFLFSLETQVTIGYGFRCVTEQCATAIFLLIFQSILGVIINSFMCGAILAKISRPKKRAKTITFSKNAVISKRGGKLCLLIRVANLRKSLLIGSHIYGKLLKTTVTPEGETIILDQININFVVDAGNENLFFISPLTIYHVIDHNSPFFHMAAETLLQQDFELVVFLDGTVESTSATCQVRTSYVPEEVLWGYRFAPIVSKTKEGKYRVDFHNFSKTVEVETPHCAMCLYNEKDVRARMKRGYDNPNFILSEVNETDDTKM
WT yeast gro inh: growth inhibition of WT yeast, mitochondrial fusion screen; mitochondrial fusion phenotypic screen, WT strain; inhibition, % at 10 µM; 190,000 compounds, 2.1% hits; AID 1362; in the data active means inhibition above about 58%; tested in S. cerevisiae
Lmaj promast: Leishmania major promastigote growth inhibition; 200,000 compounds, 9% hits; Leishmania major promastigotes, resazurin fluorescence viability; inhibition, % at 10 µM; in the data active means inhibition above about 50%;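 further: promastigotes grown with compound for 44 hours at 28 °C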
Diaphorase act: diaphorase activation or chemical reduction counter-screen; Diaphorase/resazurin coupled assay, resorufin fluorescence, 16 min; hits give high values; 1 = vehicle wells, 0 = NADH-free wells; activation factor at 20 µM; 190,000 compounds, 0.005% hits;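 active means diaphorase activity raised at least twofold by the compound at 20 µM; inactive means activation factor below 2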
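Assay system: bacterial diaphorase enzyme (C. kluyveri) / Input: enzyme 0.07 U/mL final / Medium: 50 mM HEPES pH 7.4 with 4.542 mM MgCl2, 0.005% Tween 20 / Doses: single compound dose of 20 µM, 1% DMSO final / Incubation: 16 min enzyme reaction, ambient temperature / Signal: fluorescence, excitation 544 nm and emission 590 nm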
KCC2 mod: KCC2 (human) Cl- transport modulation | AID 1456 | Q9H2X9 | 190,000 compounds, 2.2% hits | B-score of Tl+ flux slope (higher = more flux/activation; lower = inhibition) at 10 µM | KCC2 cells, thallium flux FluoZin-2 fluorescence;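 active means thallium flux slope and its plate-corrected score both differing from the plate sample mean at a set confidence after two filtering rounds, in either direction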;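 further: slope of fluorescence scaled to starting intensity during 10 to 20 s after thallium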
Diaphorase inh: diaphorase inhibition or chemical oxidation counter-screen; 190,000 compounds, 0.69% hits; diaphorase resazurin-to-resorufin fluorescence, NADH, 16 min; bacterial (C. kluyveri) enzyme, not human; inhibition, % at 20 µM;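 active means primary screen inhibition at 20 µM above a set limit, cut at about 50% in these data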;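 further: plate controls were DMSO with full reaction for no effect and wells lacking NADH for full effect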
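Assay system: diaphorase enzyme from Clostridium kluyveri. Quantity: enzyme working solution with 0.14 U/mL diaphorase. Schedule: reaction incubation of 16 min at room temperature. Technique: resorufin fluorescence, excitation 544 nm, emission 590 nm. Controls: No-NADH positive control and DMSO neutral control.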
* marks the source's active call; other numbers are inactive results; · = no result given. Most compounds without a hit are left out; they make up all but 12% or so of the library.

SMILES	ROMK mod	WT yeast gro inh	Lmaj promast	Diaphorase act	KCC2 mod	Diaphorase inh
COc1cccc(NC(=S)N(CCN(C)C)C(C)c2ccncc2)c1 (stereo not given)	·	·	·	·	-0.0144	·
CCc1nc(NCc2ccc3c(c2)OCO3)c2oc3ccccc3c2n1	·	1.6	72.1*	0.8	0.184	21.8
Cc1ccc(NS(=O)(=O)c2ccc(Cl)c(C(=O)Nc3ccccc3-c3nc4ccccc4[nH]3)c2)cc1C	0.439	13.6	25.4	0.8	0.121	23.7
Cc1nc(NC(=O)CC(C)C)sc1-c1csc(Nc2ccc(Cl)cc2)n1	·	80.7*	35.3	0.8	-0.122	20.2
COc1cc(-c2nc3ccc4ccccc4c3c3c2CCC3)cc(OC)c1O	-0.485	97.9*	98.9*	0.7	0.729	26.2
CCc1nnc(NC(=O)CSc2ncnc3scc(-c4ccc(C)cc4)c23)s1	·	-10.7	-8.0	1	2.06	3.9
O=C(NC(=S)Nc1ccccc1O)c1ccccc1Cl	0.345	12.3	13.1	1	2.16	4.2
CCOC(=O)[C@@H]1C(c2c(OC)cc(OC)cc2OC)=NO[C@@H]1C(=O)OCC	-0.32	-3.1	-2.8	1	-0.418	-4.7
CC1=C(CC(=O)O)c2cc(F)ccc2/C1=C\c1ccc(S(C)=O)cc1 (stereo not given)	·	·	·	·	0.126	·
COC(=O)c1ccc(-c2ccco2)n1Cc1cccc(C)c1	0.19	63.6*	2.0	0.9	0.576	13.4
CC(=O)N(CN1C(=O)c2ccccc2C1=O)c1ccc2c(c1)oc1ccccc12	·	7.1	-8.0	0.9	-1.02	11.2
COC(=O)C1C(=O)C2=C(CC1C)Nc1ccccc1NC2c1cccs1 (stereo not given)	0.523	-16.4	26.4	1	·	2.3
COc1cc(-c2nc3ccc4ccccc4c3c3c2CCC3)ccc1O	0.455	79.1*	29.5	0.8	-1.04	19.0
O=C(C(Cc1ccccc1)N1C(=O)c2ccccc2C1=O)N1c2ccccc2CCc2ccccc21 (stereo not given)	-0.757	23.5	57.5*	0.9	-0.0832	13.0
COc1ccc(C(=O)NNC(=O)CNC(=O)C2CCCCC2)cc1	0.427	-6.8	-0.5	0.8	·	17.3
COc1ccc(OC)c(NC(=O)CN(Cc2ccccc2)S(C)(=O)=O)c1	-1.18	9.0	4.8	1.1	0.511	-9.1
C=CCc1cc(Cl)ccc1OCCOCCNC(C)(C)C	-2.26	12.2	99.4*	1	1.36	-1.0
CS(=O)(=O)c1ccc2nc(NC(=O)Cc3ccccc3)sc2c1	·	12.4	3.1	1.1	0.33	-11.5
O=C(N/N=C/c1ccc(O)c2ncccc12)c1cccc(Br)c1	·	-10.2	100.4*	0.8	-1.51	16.4
Cn1cc(C(=O)c2ccc(Cl)cc2Cl)cc1C(=O)N/N=C(\N)COc1ccc(Cl)cc1Cl	0.42	-4.8	100.0*	0.9	·	7.1
CC(C)(C)NC(=O)C(c1ccc(F)cc1)N(CCc1ccccc1)C(=O)c1ccn[nH]1 (stereo not given)	-0.68	4.2	14.2	·	-2.36	·
O=C(OCC(=O)c1c[nH]c2ccccc12)c1cc2ccccc2cc1O	0.0548	-6.3	61.8*	0.8	-0.358	19.4
Cc1cccc(NC(=S)NC2CC3CCCC(C2)N3Cc2ccco2)c1 (stereo not given)	-0.252	-1.8	62.5*	0.9	-0.00319	10.3
COc1ccc(Nc2ccc(N3C(=O)CCCC3=O)cc2[N+](=O)[O-])c(OC)c1	0.408	2.0	-3.3	0.8	0.0379	15.9
CCOC(=O)N1CCN(S(=O)(=O)c2ccc(F)c(C(=O)Nc3cccc(Cl)c3C)c2)CC1	0.214	-5.9	2.6	0.9	-0.0142	7.0
SMILES	ROMK mod	WT yeast gro inh	Lmaj promast	Diaphorase act	KCC2 mod	Diaphorase inh
Cc1c(NC(=S)NC(=O)C2CCCCC2)c(=O)n(-c2ccccc2)n1C	0.891	-6.6	-5.8	0.8	1.66	17.2
COc1ccc(CNC(=O)COc2ccc(S(=O)(=O)NC(C)C)cc2)cc1	·	4.5	64.6*	0.9	-0.199	7.5
O=C(CNC(=O)c1ccc(F)cc1)N/N=C/c1ccc(O)c([N+](=O)[O-])c1	·	-20.9	56.1*	0.9	-0.00706	5.9
COc1ccc(C2=NO[C@@H]3[C@@H]4C[C@@H]([C@H]5C(=O)N(C)C(=O)[C@@H]45)[C@H]23)cc1	·	8.3	-2.6	0.9	-0.0747	12.9
COc1ccc(C(C(O)C(=O)c2c[nH]c3ccccc23)N2CCN(c3ccc(OC)cc3)CC2)cc1 (stereo not given)	-0.0275	15.6	52.0*	1	·	1.8
COc1ccc2cc3cc(C(=O)NCC4CCCO4)oc3nc2c1 (stereo not given)	·	15.1	79.3*	0.8	-0.274	15.5
COc1ccc(CN(C2CCCC2)S(=O)(=O)c2ccc(-n3cnnn3)c(OC)c2)cc1OC	·	-2.0	14.4	0.9	-0.0515	9.3
CS(=O)Cc1cc(Sc2ccccc2)nc(-c2ccncc2)n1 (stereo not given)	-0.0753	-6.8	-1.2	1.1	·	-11.2
CCOC(=O)c1ccc(NC(=O)N2CCN(Cc3cccc(F)c3)CC2)cc1	·	6.2	14.3	0.9	-2.97*	11.1
O=C(Oc1ccccc1)c1cccc2cccc(C(=O)Oc3ccccc3)c12	·	·	·	·	-1.11	·
CCC1CSC(Nc2ccc(C(=O)/C=C/c3ccc(Br)cc3)cc2)=N1 (stereo not given)	0.00103	44.8	97.5*	0.9	-0.0953	8.2
COC(=O)c1cc(NC(=O)/C=C/c2ccccc2)ccc1O	0.999	4.3	-1.3	1	-1.24	3.4
CCN(CC)C(=O)CSc1nc2c(sc(=S)n2CC)c(=O)n1-c1ccccc1	0.468	-0.9	59.5*	0.8	-0.956	22.2
Clc1cccc(-c2cc3nc4c(c(NCc5ccco5)n3n2)CCCC4)c1	-0.475	84.5	52.6*	0.7	0.447	26.0
O=C(C1=C[C@H](c2ccc3c(c2)OCO3)C[C@H](OCc2ccc(CO)cc2)O1)N1CCCCCCC1	·	15.6	60.5*	1	0.275	0.8
CCOc1cc(/C=C2\C(=O)NN(c3ccccc3)C2=O)cc([N+](=O)[O-])c1O	-0.562	-13.4	-4.6	0.5	·	53.3*
O=C(Cn1ncc2c(=O)oc3ccccc3c21)N1CCc2ccccc2C1	·	9.2	-1.2	0.9	-1.11	8.0
C/C(CCN1CCc2nc(-c3ccccc3)c(-c3ccccc3)cc2C1)=N\OC[C@@H](C)[C@H](OCc1ccccc1)C(C)C	-0.517	60.8*	3.9	1	-0.0202	-1.9
O=c1sc2ccccc2n1COc1ccc(Cl)cc1	-0.983	38.0	3.5	0.9	·	8.8
O=C(NNC(=O)c1cc(-c2ccc(Cl)c(Cl)c2)nc2ccccc12)Nc1ccccc1	-0.038	-7.1	61.0*	1	0.0349	1.8
CCCN(CCC)C(=O)Cn1c(=O)c2ccccc2n2c(=S)sc(-c3ccccc3C)c12	·	1.8	97.8*	0.7	-0.000222	29.3
CC1CN(C2CCN(S(=O)(=O)Cc3ccccc3)CC2)CC(C)O1 (stereo not given)	0.819	-2.1	90.8*	0.9	·	13.6
